From ChEMBL document CHEMBL4184148 (Bioorg Med Chem Lett, 2017)

Experiments:
[1] = target: Cyclin-dependent kinase 4 (Homo sapiens) (UniProt P11802); assay: Binding affinity to wild-type human full length CDK4 (M1 to E303 residues) expressed in HEK293 cells at 1 uM by Kinomescan method relative to control; assay type: cell-based
[2] = target: Mitogen-activated protein kinase kinase kinase kinase 4 (Homo sapiens) (UniProt O95819); assay: Binding affinity to wild-type human partial length MAP4K4 (M1 to R310 residues) expressed in Escherichia coli BL21 at 1 uM by Kinomescan method relative to control
[3] = target: MAP kinase-interacting serine/threonine-protein kinase 1 (Homo sapiens) (UniProt Q9BUB5); assay: Binding affinity to wild-type human full length MKNK1 (M1 to L424 residues) expressed in HEK293 cells at 1 uM by Kinomescan method relative to control; assay type: cell-based
MAP kinase-interacting serine/threonine-protein kinase 1 (Homo sapiens), sequence (Q9BUB5 whole entry, looked up, the tested form may be a part): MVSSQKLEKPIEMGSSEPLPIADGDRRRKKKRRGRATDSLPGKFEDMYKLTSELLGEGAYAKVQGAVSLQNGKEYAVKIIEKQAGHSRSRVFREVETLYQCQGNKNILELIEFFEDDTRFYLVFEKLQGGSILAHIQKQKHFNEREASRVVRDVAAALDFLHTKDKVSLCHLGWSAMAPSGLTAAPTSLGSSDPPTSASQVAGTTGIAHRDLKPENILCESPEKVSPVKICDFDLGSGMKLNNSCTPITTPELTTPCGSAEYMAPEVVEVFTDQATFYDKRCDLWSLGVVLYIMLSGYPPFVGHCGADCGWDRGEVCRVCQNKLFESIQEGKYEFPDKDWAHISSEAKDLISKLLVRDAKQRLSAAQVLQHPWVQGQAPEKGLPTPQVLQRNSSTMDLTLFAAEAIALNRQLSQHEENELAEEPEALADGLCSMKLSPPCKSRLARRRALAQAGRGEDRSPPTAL
Procedure, shortened: (§1)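 Run as one kinome-wide competition binding panel with each compound at a single fixed concentration. Results were plotted as a kinome-wide selectivity map.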

[4] = target: Mitogen-activated protein kinase kinase kinase 9 (Homo sapiens) (UniProt P80192); assay: Binding affinity to wild-type human partial length MLK1 (V88 to W426 residues) expressed in Escherichia coli BL21 at 1 uM by Kinomescan method relative to control
Mitogen-activated protein kinase kinase kinase 9 (Homo sapiens), sequence (P80192 whole entry, looked up, the tested form may be a part): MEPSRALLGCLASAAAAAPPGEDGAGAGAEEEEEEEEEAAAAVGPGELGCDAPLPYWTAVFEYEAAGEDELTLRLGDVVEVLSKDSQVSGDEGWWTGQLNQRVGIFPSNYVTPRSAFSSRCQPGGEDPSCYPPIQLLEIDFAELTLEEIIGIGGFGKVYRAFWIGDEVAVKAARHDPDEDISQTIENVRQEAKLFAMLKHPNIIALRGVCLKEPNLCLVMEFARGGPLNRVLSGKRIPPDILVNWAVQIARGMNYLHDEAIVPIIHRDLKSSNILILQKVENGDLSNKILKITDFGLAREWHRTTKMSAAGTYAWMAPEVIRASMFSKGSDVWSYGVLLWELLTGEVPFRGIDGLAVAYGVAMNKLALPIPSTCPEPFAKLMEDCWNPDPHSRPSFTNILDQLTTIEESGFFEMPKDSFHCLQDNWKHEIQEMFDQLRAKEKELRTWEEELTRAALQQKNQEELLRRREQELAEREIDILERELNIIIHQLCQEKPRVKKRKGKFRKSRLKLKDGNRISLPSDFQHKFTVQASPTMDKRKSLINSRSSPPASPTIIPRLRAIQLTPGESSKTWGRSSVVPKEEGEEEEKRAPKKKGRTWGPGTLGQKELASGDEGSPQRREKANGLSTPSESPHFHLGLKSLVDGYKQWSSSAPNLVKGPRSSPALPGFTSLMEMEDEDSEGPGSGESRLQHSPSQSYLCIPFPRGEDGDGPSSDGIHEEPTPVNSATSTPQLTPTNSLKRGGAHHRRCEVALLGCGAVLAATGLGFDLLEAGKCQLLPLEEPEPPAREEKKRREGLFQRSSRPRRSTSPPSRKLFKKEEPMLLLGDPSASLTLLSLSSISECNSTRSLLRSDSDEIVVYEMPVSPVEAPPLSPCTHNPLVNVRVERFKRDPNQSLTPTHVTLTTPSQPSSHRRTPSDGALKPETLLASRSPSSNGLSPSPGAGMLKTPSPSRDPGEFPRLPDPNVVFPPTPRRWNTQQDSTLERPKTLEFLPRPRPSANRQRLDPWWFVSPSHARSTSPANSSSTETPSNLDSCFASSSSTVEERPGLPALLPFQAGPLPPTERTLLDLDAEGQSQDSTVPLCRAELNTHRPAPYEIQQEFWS

[5] = target: Tyrosine-protein kinase Tec (Homo sapiens) (UniProt P42680); assay: Binding affinity to wild-type human partial length TEC (L341 to D620 residues) expressed in Escherichia coli BL21 at 1 uM by Kinomescan method relative to control
Tyrosine-protein kinase Tec (Homo sapiens), sequence (P42680 whole entry, the tested form may be a part): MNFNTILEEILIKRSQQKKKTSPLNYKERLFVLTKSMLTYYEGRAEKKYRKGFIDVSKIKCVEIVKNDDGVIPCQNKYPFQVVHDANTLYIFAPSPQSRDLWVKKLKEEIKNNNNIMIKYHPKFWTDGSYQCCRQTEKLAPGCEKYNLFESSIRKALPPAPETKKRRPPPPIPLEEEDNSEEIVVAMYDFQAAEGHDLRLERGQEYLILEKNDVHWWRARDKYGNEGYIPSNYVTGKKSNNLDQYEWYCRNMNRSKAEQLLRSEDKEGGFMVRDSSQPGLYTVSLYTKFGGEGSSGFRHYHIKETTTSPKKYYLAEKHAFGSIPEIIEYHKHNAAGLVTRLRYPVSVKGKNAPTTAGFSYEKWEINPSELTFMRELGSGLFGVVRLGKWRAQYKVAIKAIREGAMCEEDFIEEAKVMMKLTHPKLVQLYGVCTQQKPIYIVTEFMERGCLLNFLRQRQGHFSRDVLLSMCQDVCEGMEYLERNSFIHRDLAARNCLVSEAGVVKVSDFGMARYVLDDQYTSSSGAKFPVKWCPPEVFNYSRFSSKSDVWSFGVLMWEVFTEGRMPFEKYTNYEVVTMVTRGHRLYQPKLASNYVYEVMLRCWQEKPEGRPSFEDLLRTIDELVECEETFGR

[6] = target: Tyrosine-protein kinase Fer (Homo sapiens) (UniProt P16591); assay: Binding affinity to wild-type human partial length FER (S542 to T822 residues) expressed in Escherichia coli BL21 at 1 uM by Kinomescan method relative to control
[7] = target: Tyrosine-protein kinase JAK1 (Homo sapiens) (UniProt P23458); assay: Binding affinity to wild-type human partial length JAK1 JH2 pseudokinase domain (R537 to D855 residues) expressed in HEK293 cells at 1 uM by Kinomescan method relative to control; assay type: cell-based
Tyrosine-protein kinase JAK1 (Homo sapiens), sequence (P23458 whole entry, the tested form may be a part): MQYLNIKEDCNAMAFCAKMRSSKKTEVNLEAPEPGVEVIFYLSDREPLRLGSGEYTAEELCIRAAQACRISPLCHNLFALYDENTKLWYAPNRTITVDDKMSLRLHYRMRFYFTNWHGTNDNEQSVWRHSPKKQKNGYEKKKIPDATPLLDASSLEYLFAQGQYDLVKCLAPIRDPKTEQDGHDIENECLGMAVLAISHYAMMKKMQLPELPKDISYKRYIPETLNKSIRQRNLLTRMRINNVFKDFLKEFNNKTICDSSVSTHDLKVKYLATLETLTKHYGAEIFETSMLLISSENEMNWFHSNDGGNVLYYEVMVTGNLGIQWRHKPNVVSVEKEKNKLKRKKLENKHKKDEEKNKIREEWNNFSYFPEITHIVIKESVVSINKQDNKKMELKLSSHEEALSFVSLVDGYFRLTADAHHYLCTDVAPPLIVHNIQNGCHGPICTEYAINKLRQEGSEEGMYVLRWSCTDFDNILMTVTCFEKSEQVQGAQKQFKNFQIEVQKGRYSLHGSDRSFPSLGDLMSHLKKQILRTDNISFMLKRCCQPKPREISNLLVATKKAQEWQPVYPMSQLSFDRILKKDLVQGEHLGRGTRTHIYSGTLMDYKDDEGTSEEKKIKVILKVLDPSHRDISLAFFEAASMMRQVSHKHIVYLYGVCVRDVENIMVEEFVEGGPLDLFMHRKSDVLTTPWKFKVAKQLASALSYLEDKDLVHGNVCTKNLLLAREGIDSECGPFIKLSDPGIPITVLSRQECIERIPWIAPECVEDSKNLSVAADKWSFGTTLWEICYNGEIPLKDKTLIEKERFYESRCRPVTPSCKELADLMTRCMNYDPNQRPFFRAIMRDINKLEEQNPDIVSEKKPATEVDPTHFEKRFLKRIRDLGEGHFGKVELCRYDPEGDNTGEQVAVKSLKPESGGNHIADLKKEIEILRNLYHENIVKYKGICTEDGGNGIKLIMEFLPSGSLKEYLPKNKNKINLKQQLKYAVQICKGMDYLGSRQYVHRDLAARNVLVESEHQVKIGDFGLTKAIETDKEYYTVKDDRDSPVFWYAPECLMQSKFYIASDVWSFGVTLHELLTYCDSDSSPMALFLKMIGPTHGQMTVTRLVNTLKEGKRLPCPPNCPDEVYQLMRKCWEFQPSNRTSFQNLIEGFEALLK

[8] = target: Death-associated protein kinase 1 (Homo sapiens) (UniProt P53355); assay: Binding affinity to wild-type human partial length DAPK1 (M1 to F296 residues) expressed in Escherichia coli BL21 at 1 uM by Kinomescan method relative to control
[9] = target: Ephrin type-A receptor 8 (Homo sapiens) (UniProt P29322); assay: Binding affinity to wild-type human partial length EPHA8 (Q608 to C920 residues) expressed in Escherichia coli BL21 at 1 uM by Kinomescan method relative to control
[10] = target: Serine/threonine-protein kinase WNK2 (Homo sapiens) (UniProt Q9Y3S1); assay: Binding affinity to wild-type human partial length WNK2 (V47 to D482 residues) expressed in HEK293 cells at 1 uM by Kinomescan method relative to control; assay type: cell-based
[11] = target: Mitogen-activated protein kinase 1 (Homo sapiens) (UniProt P28482); assay: Binding affinity to wild-type human full length ERK2 (M1 to S360 residues) expressed in Escherichia coli BL21 at 1 uM by Kinomescan method relative to control; procedure, shortened: as §1
[12] = target: Serine/threonine-protein kinase PAK 1 (Homo sapiens) (UniProt Q13153); assay: Binding affinity to wild-type human partial length PAK1 (S149 to H545 residues) expressed in Escherichia coli BL21 at 1 uM by Kinomescan method relative to control
[13] = target: Casein kinase I isoform alpha (Homo sapiens) (UniProt P48729); assay: Binding affinity to wild-type human partial length CSNK1A1 (M1 to L450 residues) expressed in HEK293 cells at 1 uM by Kinomescan method relative to control; assay type: cell-based
[14] = target: RAC-gamma serine/threonine-protein kinase (Homo sapiens) (UniProt Q9Y243); assay: Binding affinity to wild-type human partial length AKT3 expressed in Escherichia coli BL21 at 1 uM by Kinomescan method relative to control
RAC-gamma serine/threonine-protein kinase (Homo sapiens), sequence (Q9Y243 whole entry): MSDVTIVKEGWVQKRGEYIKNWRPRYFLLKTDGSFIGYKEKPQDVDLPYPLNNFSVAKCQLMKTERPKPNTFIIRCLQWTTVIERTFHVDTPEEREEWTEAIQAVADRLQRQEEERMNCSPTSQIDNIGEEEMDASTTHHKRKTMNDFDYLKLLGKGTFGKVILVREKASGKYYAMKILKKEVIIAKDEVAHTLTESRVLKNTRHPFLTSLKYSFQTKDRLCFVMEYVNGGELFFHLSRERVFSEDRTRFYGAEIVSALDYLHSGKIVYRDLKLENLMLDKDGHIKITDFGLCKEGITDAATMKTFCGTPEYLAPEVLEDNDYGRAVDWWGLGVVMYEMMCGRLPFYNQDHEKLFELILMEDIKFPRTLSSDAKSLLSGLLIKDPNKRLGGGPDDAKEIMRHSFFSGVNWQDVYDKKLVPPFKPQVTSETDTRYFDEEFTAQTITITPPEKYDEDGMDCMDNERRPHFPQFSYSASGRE
Procedure, shortened: (§2)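 Kinome-wide competition binding panel run by an outside provider, with each compound tested at a single concentration. Activity is read against the kinase panel.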

[15] = target: Cyclin-dependent kinase 2 homolog (Plasmodium falciparum (isolate 3D7)) (UniProt P61075); assay: Binding affinity to wild-type Plasmodium falciparum full length PK5 (M1 to N288 residues) expressed in HEK293 cells at 1 uM by Kinomescan method relative to control; assay type: cell-based
[16] = target: Leukocyte tyrosine kinase receptor (Homo sapiens) (UniProt P29376); assay: Binding affinity to wild-type human partial length LTK (P422 to S744 residues) expressed in Escherichia coli BL21 at 1 uM by Kinomescan method relative to control
[17] = target: Hepatocyte growth factor receptor (Homo sapiens) (UniProt P08581); assay: Binding affinity to wild-type human partial length MET (D1010 to S1367 residues) expressed in Escherichia coli BL21 at 1 uM by Kinomescan method relative to control
[18] = target: NT-3 growth factor receptor (Homo sapiens) (UniProt Q16288); assay: Binding affinity to wild-type human partial length TRKC (Q531 to G825 residues) expressed in HEK293 cells at 1 uM by Kinomescan method relative to control; assay type: cell-based
NT-3 growth factor receptor (Homo sapiens), sequence (Q16288 32-839 limits assumed): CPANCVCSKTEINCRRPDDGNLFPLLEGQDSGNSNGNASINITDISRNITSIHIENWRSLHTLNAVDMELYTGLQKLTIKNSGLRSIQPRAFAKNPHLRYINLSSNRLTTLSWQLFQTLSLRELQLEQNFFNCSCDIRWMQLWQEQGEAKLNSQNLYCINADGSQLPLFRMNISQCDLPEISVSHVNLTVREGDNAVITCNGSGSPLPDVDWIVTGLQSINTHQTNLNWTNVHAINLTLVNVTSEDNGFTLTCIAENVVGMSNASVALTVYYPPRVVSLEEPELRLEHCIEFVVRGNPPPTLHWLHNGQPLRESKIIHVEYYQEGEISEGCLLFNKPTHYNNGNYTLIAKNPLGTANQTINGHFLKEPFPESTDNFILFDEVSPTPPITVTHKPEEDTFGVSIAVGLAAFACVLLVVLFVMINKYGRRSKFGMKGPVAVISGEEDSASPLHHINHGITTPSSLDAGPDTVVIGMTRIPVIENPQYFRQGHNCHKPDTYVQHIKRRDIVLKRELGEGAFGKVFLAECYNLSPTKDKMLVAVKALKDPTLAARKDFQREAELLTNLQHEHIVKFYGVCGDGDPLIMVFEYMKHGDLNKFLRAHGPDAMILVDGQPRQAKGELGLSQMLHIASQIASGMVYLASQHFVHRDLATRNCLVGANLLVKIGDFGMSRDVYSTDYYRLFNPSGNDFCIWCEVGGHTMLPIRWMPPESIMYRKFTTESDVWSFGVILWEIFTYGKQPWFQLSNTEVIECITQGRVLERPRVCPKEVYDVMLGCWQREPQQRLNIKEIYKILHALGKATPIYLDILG

[19] = target: Homeodomain-interacting protein kinase 2 (Homo sapiens) (UniProt Q9H2X6); assay: Binding affinity to wild-type human partial length HIPK2 (M153 to S564 residues) expressed in HEK293 cells at 1 uM by Kinomescan method relative to control; assay type: cell-based
[20] = target: Focal adhesion kinase 1 (Homo sapiens) (UniProt Q05397); assay: Binding affinity to wild-type human partial length FAK (D402 to R696 residues) expressed in Escherichia coli BL21 at 1 uM by Kinomescan method relative to control
[21] = target: Ephrin type-B receptor 3 (Homo sapiens) (UniProt P54753); assay: Binding affinity to wild-type human partial length EPHB3 (Q599 to T928 residues) expressed in Escherichia coli BL21 at 1 uM by Kinomescan method relative to control
[22] = target: Ribosomal protein S6 kinase alpha-1 (Homo sapiens) (UniProt Q15418); assay: Binding affinity to wild-type human partial length C-terminal RSK1 kinase domain 2 (P360 to L681 residues) expressed in Escherichia coli BL21 at 1 uM by Kinomescan method relative to control
[23] = target: Testis-specific serine/threonine-protein kinase 3 (Homo sapiens) (UniProt Q96PN8); assay: Binding affinity to wild-type human full length TSSK3 (M1 to T268 residues) expressed in HEK293 cells at 1 uM by Kinomescan method relative to control; assay type: cell-based; procedure, shortened: as §2
[24] = target: Serine/threonine-protein kinase tousled-like 1 (Homo sapiens) (UniProt Q9UKI8); assay: Binding affinity to wild-type human partial length TLK1 (K447 to A754 residues) expressed in Escherichia coli BL21 at 1 uM by Kinomescan method relative to control
[25] = target: Serine/threonine-protein kinase BRSK2 (Homo sapiens) (UniProt Q8IWQ3); assay: Binding affinity to wild-type human full length BRSK2 (M1 to L674 residues) expressed in Escherichia coli BL21 at 1 uM by Kinomescan method relative to control

Cyclin-dependent kinase 4 (Homo sapiens), sequence (P11802 whole entry, the tested form may be a part): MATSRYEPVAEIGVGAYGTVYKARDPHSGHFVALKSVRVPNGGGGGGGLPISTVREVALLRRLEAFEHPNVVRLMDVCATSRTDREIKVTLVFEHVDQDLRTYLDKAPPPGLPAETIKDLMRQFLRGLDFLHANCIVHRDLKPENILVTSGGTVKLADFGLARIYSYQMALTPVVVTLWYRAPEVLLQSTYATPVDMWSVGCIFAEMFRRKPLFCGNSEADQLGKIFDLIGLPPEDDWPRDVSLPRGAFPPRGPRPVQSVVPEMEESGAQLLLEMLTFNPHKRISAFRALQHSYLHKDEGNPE

Compound | Activity [1] [%] | Activity [2] [%] | Activity [3] [%] | Activity [4] [%] | Activity [5] [%] | Activity [6] [%] | Activity [7] [%] | Activity [8] [%] | Activity [9] [%] | Activity [10] [%] | Activity [11] [%] | Activity [12] [%] | Activity [13] [%] | Activity [14] [%] | Activity [15] [%] | Activity [16] [%] | Activity [17] [%] | Activity [18] [%] | Activity [19] [%] | Activity [20] [%] | further results
C=CC(=O)Nc1ccc(C(=O)Nc2ccc(Nc3ncc4c(n3)N(C)c3ccc(C)cc3C(=O)N4C)cc2)cc1 | 100 | 98 | 95 | 100 | 100 | 78 | 100 | 100 | 91 | 86 | 99 | 93 | 86 | 83 | 96 | 96 | 100 | 100 | 94 | 92 | Activity [21]: 89%; Activity [22]: 96%; Activity [23]: 100%; Activity [24]: 94%; Activity [25]: 98%
CCC(=O)Nc1ccc(C(=O)Nc2ccc(Nc3ncc4c(n3)N(C)c3ccc(C)cc3C(=O)N4C)cc2)cc1 | 89 | 95 | 96 | 88 | 93 | 85 | 79 | 90 | 80 | 94 | 87 | 94 | 58 | 100 | 94 | 85 | 90 | 89 | 100 | 99 | Activity [21]: 88%; Activity [22]: 99%; Activity [23]: 59%; Activity [24]: 99%; Activity [25]: 88%
